Test results reported in ChEMBL document CHEMBL4699557, “Structure activity relationship of novel antiviral nucleosides against Enterovirus A71” (Bioorg Med Chem Lett, 2020).
Activity calls are given as the source filed them. The rule behind the calls is not given here.

Assays:
Enterovirus A71 [1] = experiment: microbe, parasite or virus in culture; type: functional, organism-based, Tainin/4643/98, Vero 76; details: Enterovirus A; for EC50: Tainin/4643/98, Vero 76, 72 h
Vero 76 [2] = experiment: (§1) Cytotoxicity against monkey Vero 76 cells by microscopic analysis; type: cell-based; details: chlorocebus sabaeus, vero 76
Enterovirus A71 [3] = experiment: microbe, parasite or virus in culture; type: functional, organism-based; details: Enterovirus A, Tainin/4643/98, Vero 76, 72 h
Vero 76 [4] = experiment: (§2) Cytotoxicity against monkey Vero 76 cells by neutral red uptake assay; type: cell-based; details: chlorocebus sabaeus, vero 76
enterovirus D68 [5] = experiment: Antiviral activity against Enterovirus D68 US/KY/14-18953 infected in RD cells assessed as reduction in virus yield by visual inspection method; type: functional, organism-based; details: Enterovirus D, US/KY/14-18953, RD
In short: (§3)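 Cell-based inhibition of virus replication. Vero 76 cells for Coxsackie B3 and poliovirus 1; RD cells for enterovirus 68. Two read-outs: visual scoring of virus yield reduction and neutral red uptake for cytopathic effect. EC50 is reported, and EC90 for some visual values.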

RD [6] = experiment: Cytotoxicity against human RD cells by microscopic based visual inspection method; type: cell-based
[7] = Selectivity index, ratio of CC50 for human RD cells to EC50 for Enterovirus D68 US/KY/14-18953 strain; type: toxicity
In short: (§4)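 Selectivity index calculated as CC50/EC50, both from the same cell line and the same read-out (visual or neutral red).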

enterovirus D68 [8] = experiment: Antiviral activity against Enterovirus D68 US/KY/14-18953 strain infected in RD cells assessed as reduction in virus-induced cytopathic effect by neutral red uptake assay; type: functional, organism-based; details: Enterovirus D, US/KY/14-18953, RD
In short: as §3

RD [9] = experiment: Cytotoxicity against human RD cells by neutral red uptake assay; type: cell-based
[10] = Selectivity index, ratio of CC50 for human RD cells to EC50 for Enterovirus D68 US/KY/14-18953 by neutral red uptake assay; type: toxicity; details: read-out: Ratio CC50/EC50
In short: as §4

[11] = tested on: Respiratory syncytial virus; experiment: Antiviral activity against Respiratory syncytial virus; type: functional, organism-based
in vitro [12] = details: monkey, Vero 76 cells
in vitro [13] = details: monkey, Vero 76 cells; remark: listed apart in the source
Coxsackievirus [14] = experiment: Antiviral activity against Coxsackie virus B3 HA 201 933 infected in Vero 76 cells assessed as reduction in virus yield by visual inspection method; type: functional, organism-based; details: B3 HA 201 933, Vero 76
In short: as §3

[15] = Selectivity index, ratio for CC50 of monkey Vero 76 cells to EC50 for Coxsackie virus B3 HA 201 933 by visual inspection method; type: toxicity; details: read-out: Ratio CC50/EC50
In short: as §4

Coxsackievirus [16] = experiment: Antiviral activity against Coxsackie virus B3 HA 201 933 infected in Vero 76 cells assessed as reduction in virus-induced cytopathic effect by neutral red uptake assay; type: functional, organism-based; details: B3 HA 201 933, Vero 76
In short: as §3

[17] = Selectivity index, ratio for CC50 of monkey Vero 76 cells to EC50 for Coxsackie virus B3 HA 201 933 by neutral red uptake assay; type: toxicity; details: read-out: Ratio CC50/EC50
In short: as §4

Poliovirus 1 [18] = experiment: Antiviral activity against Poliovirus 1 Mahoney infected in monkey Vero 76 cells assessed as reduction in virus yield by visual inspection method; type: functional, organism-based; details: Enterovirus C
In short: as §3

[19] = Selectivity index, ratio of CC50 for monkey Vero 76 cells to EC50 for Poliovirus 1 Mahoney; type: toxicity; details: read-out: Ratio CC50/EC50
In short: as §4

Poliovirus 1 [20] = experiment: Antiviral activity against Poliovirus 1 Mahoney infected in monkey Vero 76 cells assessed as reduction in virus-induced cytopathic effect by neutral red uptake assay; type: functional, organism-based; details: Enterovirus C
In short: as §3

[21] = Selectivity index, ratio of CC50 for monkey Vero 76 cells to EC50 for Poliovirus 1 Mahoney by neutral red uptake assay; type: toxicity; details: read-out: Ratio CC50/EC50
In short: as §4

Tacaribe virus = experiment: Antiviral activity against Tacaribe virus; type: functional, organism-based; details: Mammarenavirus tacaribeense
[22] = Inhibition of capsid protein VP1 in Enterovirus 71; parameters: species or system Enterovirus A71
[23] = as §1; type: cell-based; details: chlorocebus sabaeus, Vero 76 cells
[24] = as §2; type: cell-based; details: chlorocebus sabaeus, Vero 76 cells
Enterovirus A71 [25] = experiment: Antiviral activity against Enterovirus 71; type: functional, organism-based; details: Enterovirus A
[26] = molecular target: 5-hydroxytryptamine receptor 2B (Homo sapiens, UniProt P41595); experiment: Binding affinity to 5HT2B (unknown origin)
Sequence of 5-hydroxytryptamine receptor 2B (P41595 whole entry): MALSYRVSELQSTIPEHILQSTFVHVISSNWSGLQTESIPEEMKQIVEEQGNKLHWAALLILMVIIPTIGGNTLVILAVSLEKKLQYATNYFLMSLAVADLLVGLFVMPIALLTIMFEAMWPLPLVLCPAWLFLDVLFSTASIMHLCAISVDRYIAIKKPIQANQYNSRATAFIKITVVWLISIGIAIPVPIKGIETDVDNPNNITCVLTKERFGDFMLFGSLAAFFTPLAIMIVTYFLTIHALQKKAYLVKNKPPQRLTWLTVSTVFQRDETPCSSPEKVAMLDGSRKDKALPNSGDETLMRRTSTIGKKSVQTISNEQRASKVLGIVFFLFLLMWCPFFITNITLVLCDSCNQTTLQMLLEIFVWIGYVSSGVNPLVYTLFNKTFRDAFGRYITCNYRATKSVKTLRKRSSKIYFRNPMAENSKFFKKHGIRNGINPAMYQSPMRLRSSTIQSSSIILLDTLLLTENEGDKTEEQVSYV

Row | SMILES | EC50 (Enterovirus A71 [1]) | CC50 (Vero 76 [2]) | EC50 (Enterovirus A71 [3]) | CC50 (Vero 76 [4]) | CC50 (RD [6]) | EC50 (enterovirus D68 [8]) | CC50 (RD [9]) | selectivity ratio [10] | selectivity ratio (in vitro [12]) | selectivity ratio (in vitro [13]) | also measured
1 | O[C@@H]1[C@H](O)[C@@H]2C[C@@H]2[C@H]1n1cnc2c(NC(C3CC3)C3CC3)nc(Cl)nc21 | 3.6 µM | > 100 µM | 3.4 µM | 34 µM | 41 µM | 9.3 µM | 41 µM | 4.4 | > 28 | 10 | EC90 (enterovirus D68 [5]): 15 µM; selectivity ratio ([7]; read-out: Ratio): 2.7; Activity [11]: inactive
2 | CC(C)S(=O)(=O)n1c(N)nc2ccc(/C(=N/O)c3ccccc3)cc21 [ENVIROXIME] | – | – | – | – | 4.2 µM | 0.032 µM | 1.5 µM | 47 | – | – | EC50 (Coxsackievirus [14]): < 0.01 µM; selectivity ratio [15]: > 1000; EC50 (Coxsackievirus [16]): < 0.01 µM; selectivity ratio [17]: > 450; EC50 (enterovirus D68 [5]): 0.032 µM; selectivity ratio ([7]; read-out: Ratio CC50/EC50): 130; EC50 (Poliovirus 1 [18]): 0.015 µM; selectivity ratio [19]: > 670; EC50 (Poliovirus 1 [20]): < 0.01 µM; selectivity ratio [21]: > 490
3 | OC[C@@]12C[C@@H]1[C@@H](n1cnc3c(NC(C4CC4)C4CC4)nc(Cl)nc31)[C@H](O)[C@@H]2O | – | > 100 µM | – | 68 µM | – | – | – | – | – | – | Activity (Tacaribe virus): inactive
4 | CC(C)[C@@H](Nc1nc(Cl)nc2c1ncn2[C@H]1[C@H](O)[C@H](O)[C@]2(CO)C[C@H]12)C1CC1 | – | 24 µM | 9.1 µM | 24 µM | > 100 µM | 32 µM | > 100 µM | – | – | – | EC90 (Enterovirus A71 [1]; Tainin/4643/98, Vero 76, time 72 hrs): 7.7 µM; EC50 (Coxsackievirus [14]): 16 µM; EC50 (Coxsackievirus [16]): 16 µM; EC50 (enterovirus D68 [5]): 32 µM; EC50 (Poliovirus 1 [18]): 28 µM; EC50 (Poliovirus 1 [20]): 27 µM
5 | CCn1nnc(-c2ccc(OCCC(C)CCN3CCN(c4ccncc4)C3=O)cc2)n1 (stereo not drawn) | – | – | – | – | – | – | – | – | – | – | IC50 [22]: 0.0008 µM
6 | OC[C@@]12C[C@@H]1[C@@H](n1ccc3c(NC(C4CCC4)C4CCC4)nc(Cl)nc31)[C@H](O)[C@@H]2O | 32 µM | – | – | – | – | – | – | – | > 3.1 | 3.6 | CC50 [23]: > 100 µM; CC50 [24]: 86 µM
7 | OC[C@H]1O[C@@H](n2cnc3c(NCc4cccc(C(F)(F)F)c4)ncnc32)[C@H](O)[C@@H]1O | – | – | – | – | – | – | – | – | – | – | EC50 (Enterovirus A71 [25]): 0.068 µM
8 | CC(C)[C@@H](Nc1nc(Cl)nc2c1ncn2[C@H]1[C@H](O)[C@H](O)[C@]2(CF)C[C@H]12)C1CC1 | – | 36 µM | 3 µM | 33 µM | 42 µM | 16 µM | 42 µM | 2.6 | 10 | 11 | EC90 (enterovirus D68 [5]): 7.7 µM; selectivity ratio ([7]; read-out: Ratio): 5.4; Ki [26]: 0.934 µM
9 | CC(C)[C@@H](Nc1nc(I)nc2c1ncn2[C@H]1[C@H](O)[C@H](O)[C@]2(CO)C[C@H]12)C1CC1 | 18 µM | 100 µM | 20 µM | 46 µM | – | – | – | – | 5.6 | 2.3 | Ki [26]: 0.17 µM
